Screening results from PubChem BioAssay.
NPY1 pot ag: NPY-Y1 receptor potentiators or agonists, primary screen, cell-based | NPY-Y1 expressing cells, potentiator/agonist activation | activation, % at 3.6 µM | Neuropeptide Y receptor type 1 (Homo sapiens), P25929 | hit rate 0.37% among 220,000; in the data active = activation above about 33%, passing the limit was not always enough;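 note: cells stimulated with NPY at EC10 then isoproterenol at EC100; 0% = low agonist plus stimulus and 100% = saturating agonist plus stimulus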
NPY2 pot ag: NPY-Y2 potentiators or agonists, primary screen, cell-based; AID 1359, 2008; cells expressing NPY-Y2, potentiator/agonist read-out; hit rate 0.45% among 220,000; Neuropeptide Y receptor type 2 (Homo sapiens), P49146; activation, % at 3.6 µM; in the data active = activation above about 27%;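 note: cells stimulated with NPY near EC25 plus isoproterenol at EC100; 0% = vehicle plus submaximal agonist and 100% = vehicle plus saturating agonist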
S1P4 antag: S1P4 receptor antagonists, primary screen, cell-based; Sphingosine 1-phosphate receptor 4 (Homo sapiens), O95977; S1P4-expressing cells, antagonist mode, reporter read-out; inhibition, % at 4.98 µM; hit rate 0.26% among 220,000; in the data active = inhibition above about 29%;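 note: 0% = wells stimulated with agonist and 100% = vehicle wells without agonist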
Target sequence (O95977 whole entry, looked up): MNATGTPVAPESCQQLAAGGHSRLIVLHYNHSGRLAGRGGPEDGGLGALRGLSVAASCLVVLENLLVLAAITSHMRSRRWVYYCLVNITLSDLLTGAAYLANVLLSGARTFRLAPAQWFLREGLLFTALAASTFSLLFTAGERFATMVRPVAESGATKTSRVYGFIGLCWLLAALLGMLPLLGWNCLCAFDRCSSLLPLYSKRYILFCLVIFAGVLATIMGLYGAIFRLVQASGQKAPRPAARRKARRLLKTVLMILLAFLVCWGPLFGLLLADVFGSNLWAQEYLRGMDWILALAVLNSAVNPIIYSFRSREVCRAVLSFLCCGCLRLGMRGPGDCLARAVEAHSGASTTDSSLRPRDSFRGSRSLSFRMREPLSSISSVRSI
S1P4 agonist: S1P4 receptor agonists, primary screen, cell-based. Sphingosine 1-phosphate receptor 4 (Homo sapiens), O95977. activation, % at 4.98 µM. S1P4-expressing cell line, agonist reporter assay. AID 1509, 2009. hit rate 0.35% among 220,000; in the data active = activation above about 11%;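 note: 0% = DMSO vehicle and 100% = reference agonist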
NPY-Y2 antag: NPY-Y2 receptor antagonists, primary screen, cell-based | NPY-Y2 expressing cells, antagonist mode | inhibition, % at 2.7 µM | hit rate 0.99% among 140,000 | AID 793, 2007 | Neuropeptide Y receptor type 2 (Homo sapiens), P49146; in the data active = inhibition above about 17%;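 note: 0% = vehicle with agonist challenge and 100% = reference antagonist with challenge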
NPY-Y1 antag: NPY-Y1 receptor antagonists, primary screen, cell-based | inhibition, % at 3.6 µM | AID 1040, 2008 | HEK293-CNG Y1 cells, membrane potential fluorescence; NPY at EC95, then isoproterenol | hit rate 1% among 200,000;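 active = inhibition above the campaign mean inhibition of all tested compounds plus 3 SD, cut at about 20% in these data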;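 note: 0% = DMSO wells given NPY plus isoproterenol and 100% = isoproterenol alone without NPY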
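Material: HEK293 cells co-expressing NPY Y1 receptor and cyclic-nucleotide gated channel. Timing: compound incubation 1 h at room temperature, readout 45 min post-stimulation. Signal: fluorescence, membrane potential probe.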
NPY1 antag ctr: NPY-Y1 receptor antagonists, selectivity check, counter-screen for NPY-Y2 antagonist project, cell-based | shares compounds with NPY-Y2 antag | cell-based NPY-Y1 antagonism counterscreen | inhibition, % at 3.6 µM | hit rate 19% among 710 | AID 1256, 2008; in the data active = inhibition above about 20%;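 note: cells challenged with NPY then isoproterenol with cAMP sensed through a CNG channel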
NPY-Y2 ant conf: NPY-Y2 receptor antagonists, retest of hits, confirmation, HEK293-CNG cells, membrane potential fluorescence, triplicate; shares compounds with NPY-Y2 antag; hit rate 32% among 710; inhibition, % at 2.8 µM; HEK293 NPY-Y2 CNG channel;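 active = mean inhibition of triplicate wells above the hit cutoff set in the primary screen, cut at about 17% in these data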;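 note: 0% = DMSO with NPY challenge and 100% = BIIE0246 high control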
Numbers without * were called inactive; . = no result shown. Only some compounds are listed: those with a hit (about 2.4% of all), similar ones and a draw of the others.

SMILES | NPY1 pot ag | NPY2 pot ag | S1P4 antag | S1P4 agonist | NPY-Y2 antag | NPY-Y1 antag | NPY1 antag ctr | NPY-Y2 ant conf
COc1cccc(-c2nnc3sc(-c4ccccc4)nn23)c1 | 2 | 0 | -27 | 0 | 7 | 10 | . | .
Cn1c(=O)c2c(-c3ccc(OC(F)F)cc3)cc(-c3ccccc3)nc2n(C)c1=O | -2 | -16 | -5 | 2 | . | . | . | .
COc1ccc(Cn2c(-c3ccc(OC)cc3)nc3ccccc32)cc1 | -8 | -13 | -5 | 1 | 21* | 8 | 12 | 6
O=C(Nc1cccc(Oc2ccc3c(c2)C(=O)NC3=O)c1)c1cccs1 | -30 | 1 | -5 | -2 | 4 | -3 | . | .
Cc1cc(NC(=O)C2CCCCC2)n(-c2nc3ccccc3[nH]2)n1 | -23 | -14 | -14 | 0 | 17* | 9 | 22* | 13
N#CCCN(Cc1ccccc1)C(=O)c1cccs1 | -8 | -13 | 23 | 2 | . | . | . | .
COc1ccc(O)c(-c2cc(-c3cccs3)[nH]n2)c1 | 58* | 42* | 5 | -1 | -8 | -23 | . | .
CCN(CC)C(=N)N1c2ccccc2CCC1C (configuration not stated) | 2 | 2 | 13 | 1 | . | 4 | . | .
Cn1ccnc1SCC(=O)Nc1cccc(O)c1 | -7 | 13 | -9 | 1 | 18* | 7 | -3 | -2
Cc1cc(N/N=C/c2ccc(F)cc2)nc(NCc2ccccc2)n1 | -14 | -40 | 10 | 2 | . | . | . | .
O=C(NCCCn1ccnc1)/C(=C\c1cccs1)NC(=O)c1ccco1 | -4 | 17 | -27 | 1 | 3 | 3 | . | .
CN(C)C(=O)C(CCN1CCC(O)(c2ccc(Cl)cc2)CC1)(c1ccccc1)c1ccccc1 | -39 | 0 | -6 | 1 | 25* | 19 | 15 | 28*
Cc1ccc(-c2csc(N(CCCN3CCOCC3)C(=O)c3ccco3)n2)cc1 | -35 | -13 | -6 | -1 | 18* | 14 | 14 | 11
Clc1ccc(CSc2cc3c(nn2)-c2ccccc2CC3)cc1Cl | -50 | -24 | 0 | 0 | 20* | 16 | 20 | 36*
Clc1ccc(-c2c(C3=NCCCN3)nnn2-c2ccc(Cl)cc2)cc1 | -7 | -28 | 11 | 0 | . | . | . | .
O=C(Nc1ccc(O)c(C(=O)O)c1)Oc1ccccc1 | 9 | 2 | -7 | 0 | . | . | . | .
CNC(=O)CSc1nc2ccccc2c(=O)n1-c1cc(OC)ccc1OC | 45 | 7 | -11 | 1 | . | . | . | .
Nc1nonc1C(=O)NCCNCc1ccccc1OCc1ccc(F)cc1 | -21 | -36 | -12 | 1 | 17* | 10 | 12 | 12
COc1ccc(C(=O)N/C(=C/c2cccs2)C(=O)NCCCn2ccnc2)cc1OC | -3 | -1 | 1 | 2 | 22* | -2 | -2 | 4
Cc1ccc(-c2cc(C(=O)NCc3ccc4c(c3)OCO4)no2)cc1 | -41 | -12 | -5 | -1 | 18* | 17 | 14 | 10
Cc1cccc(NC(=O)C(c2cccc([N+](=O)[O-])c2)N2CCCCC2)c1 (configuration not stated) | -12 | -10 | 13 | 1 | 17* | 15 | 16 | 6
C#CCCOC(=O)Nc1ccccc1 | -16 | -10 | -2 | 0 | . | . | . | .
Cc1c([N+](=O)[O-])c(C(=O)N2CCCC2)nn1C | 16 | -3 | -9 | 1 | 0 | 5 | . | .
CCOC(=O)C1CCN(C(=O)CCc2c(C)nc3cc(-c4ccccc4)nn3c2C)CC1 | 8 | 18 | -9 | 0 | 2 | 5 | . | .
CC(C)N(C(=O)CSc1nc2ccccc2n1Cc1ccccc1F)C(C)C | -14 | 3 | 19 | 0 | 17* | 13 | 14 | 6
SMILES | NPY1 pot ag | NPY2 pot ag | S1P4 antag | S1P4 agonist | NPY-Y2 antag | NPY-Y1 antag | NPY1 antag ctr | NPY-Y2 ant conf
O=C(CN(Cc1ccc2c(c1)OCO2)C(=O)CSc1nc2ccccc2o1)NC1CCCCC1 | -4 | -17 | -9 | -1 | 17* | 13 | 16 | 19*
CN(C)c1cc(-c2ccc(Cl)c(Cl)c2)oc(=O)c1Cl | 1 | -5 | -10 | 1 | . | . | . | .
O=C(CN1CCN(c2cccc(C(F)(F)F)c2)CC1)Nc1cccc(C(F)(F)F)c1 | -54 | -11 | 3 | 0 | 17* | 5 | 24* | 22*
Cc1ccc(C(=O)Nc2ccccc2-c2ccccc2)cc1S(=O)(=O)Nc1cccc(C)c1C | -4 | -25 | -2 | 1 | 15 | 4 | . | .
O=C(NC(=S)Nc1ccccc1N1CCCCC1)c1ccco1 | -67 | -3 | -5 | -1 | 18* | 8 | 12 | 8
OCCN1CCN(CC(O)COc2ccc(C34CC5CC(CC(C5)C3)C4)cc2)CC1 (configuration not stated) | -50 | -42 | -11 | -3 | . | 12 | . | .
COc1ccc(C(=O)NN(C)c2nc(-c3ccccc3)nnc2C(F)(F)F)cc1 | 2 | -1 | -5 | -2 | 5 | 5 | . | .
CCCC(=O)N(CCN(Cc1ccccc1)C(=O)CCC)Cc1ccccc1 | -15 | -12 | 9 | -1 | 25* | 56* | . | .
Cc1sc2nc(-c3cccnc3)nc(Cl)c2c1-c1ccccc1 | -20 | 0 | -9 | 1 | 3 | -4 | . | .
O=C(NCc1ccc2c(c1)OCO2)c1cc(-c2ccccc2)on1 | -36 | 5 | 9 | 1 | 8 | 0 | . | .
Cc1cc(Nc2ccccc2)nc(NCc2ccccc2)n1 | -24 | -17 | -7 | 2 | 17 | 5 | . | .
C=CC(C)Sc1nc2c(c(=O)n(C)c(=O)n2C)n1Cc1ccccc1Cl (configuration not stated) | -5 | 14 | -18 | 2 | 18* | 5 | -2 | 10
O=c1cc(O)c2ccccc2n1Cc1ccccc1F | 10 | 13 | 20 | -2 | . | 2 | . | .
N#Cc1cc(C#N)c(N2CCN(c3ccccn3)CC2)nc1N | -2 | -19 | -3 | 0 | 0 | -6 | . | .
Cc1nc(-c2ccccc2)sc1C(=O)CSc1ccc(F)cc1 | -28 | -32 | 8 | -1 | 20* | 19 | 21* | 25*
Cc1ccc(-n2nc(C)cc2Nc2ncc(Cl)cc2Cl)cc1 | -12 | -4 | -20 | 3 | 3 | 11 | . | .
